The values that follow come from ChEMBL document CHEMBL3792376, “Exploiting the Chromone Scaffold for the Development of Inhibitors of Corticosteroid Biosynthesis” (J Med Chem, 2016).

The target in one data set is T1, Aromatase (Homo sapiens, UniProt P11511).
T1 sequence (P11511 whole entry): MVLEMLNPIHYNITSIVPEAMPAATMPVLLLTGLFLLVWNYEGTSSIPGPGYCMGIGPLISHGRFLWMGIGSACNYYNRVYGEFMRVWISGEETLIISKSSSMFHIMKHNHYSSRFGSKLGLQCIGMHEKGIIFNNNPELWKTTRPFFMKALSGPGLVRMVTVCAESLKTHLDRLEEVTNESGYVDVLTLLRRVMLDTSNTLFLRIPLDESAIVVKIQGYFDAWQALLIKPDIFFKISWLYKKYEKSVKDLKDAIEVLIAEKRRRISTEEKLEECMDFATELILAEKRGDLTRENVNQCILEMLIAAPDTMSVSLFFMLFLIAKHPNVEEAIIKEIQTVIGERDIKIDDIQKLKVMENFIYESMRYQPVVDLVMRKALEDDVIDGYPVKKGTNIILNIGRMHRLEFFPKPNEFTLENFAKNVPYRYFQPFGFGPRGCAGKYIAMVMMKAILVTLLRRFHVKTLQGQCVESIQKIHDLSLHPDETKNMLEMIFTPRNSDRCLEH
Description: Inhibition of human placental CYP19 using [1beta-3H]-androstenedione as substrate for 3 hrs measured as formation of [3]H2O in presence of NADPH. The essentials:
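Microsomes from fresh human term placenta. [1β-3H]androstenedione 500 nM, NADPH, glucose 6-phosphate and dehydrogenase plus inhibitor in 0.05 M phosphate pH 7.4, preincubated 5 min at 30 °C. Started with microsomal protein and run 3 h. Ethyl acetate stop, HgCl2, dextran-coated charcoal to remove steroids. 3H2O released measured. Mean of ≥3 experiments, RSD <25%.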

Data set [1] deals with T2, Steroid 17-alpha-hydroxylase/17,20 lyase (Homo sapiens, UniProt P05093).
T2 sequence (P05093 whole entry): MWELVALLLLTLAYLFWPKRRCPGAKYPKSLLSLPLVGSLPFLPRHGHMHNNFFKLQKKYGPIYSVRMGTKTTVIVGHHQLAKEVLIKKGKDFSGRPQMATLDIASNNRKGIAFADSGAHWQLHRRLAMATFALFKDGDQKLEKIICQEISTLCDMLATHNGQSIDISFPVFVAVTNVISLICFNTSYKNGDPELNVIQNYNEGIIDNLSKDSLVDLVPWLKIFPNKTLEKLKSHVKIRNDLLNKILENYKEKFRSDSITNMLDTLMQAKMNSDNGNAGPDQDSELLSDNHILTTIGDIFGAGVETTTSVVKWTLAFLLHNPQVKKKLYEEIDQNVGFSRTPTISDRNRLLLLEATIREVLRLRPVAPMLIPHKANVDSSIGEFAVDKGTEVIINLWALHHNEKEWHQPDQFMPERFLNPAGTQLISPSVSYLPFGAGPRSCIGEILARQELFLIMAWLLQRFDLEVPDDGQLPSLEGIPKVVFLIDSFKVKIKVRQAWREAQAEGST
Description: Inhibition of human CYP17 expressed in Escherichia coli co-transfected with rat NADPH-P450 reductase using progesterone as substrate for 30 mins measured as formation of 17alpha-hydroxyprogesterone and 16alpha-hydroxyprogesterone in presence of NADPH. The procedure, abridged:
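Membrane pellet from E. coli co-expressing human CYP17 and rat NADPH-P450 reductase (lysozyme, sonication, 4 °C). Progesterone 25 μM with NADPH-generating system (NADP+, glucose 6-phosphate, G6P dehydrogenase) and inhibitor, preincubated 5 min at 37 °C. Membranes added, 30 min at 37 °C. Acid quench, ethyl acetate extraction. Readout: 17α- and 16α-hydroxyprogesterone formed. Mean of ≥3 runs.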

The target of data set [2] is T3, Cytochrome P450 11B2, mitochondrial (Homo sapiens, UniProt P19099).
T3 sequence (P19099 whole entry): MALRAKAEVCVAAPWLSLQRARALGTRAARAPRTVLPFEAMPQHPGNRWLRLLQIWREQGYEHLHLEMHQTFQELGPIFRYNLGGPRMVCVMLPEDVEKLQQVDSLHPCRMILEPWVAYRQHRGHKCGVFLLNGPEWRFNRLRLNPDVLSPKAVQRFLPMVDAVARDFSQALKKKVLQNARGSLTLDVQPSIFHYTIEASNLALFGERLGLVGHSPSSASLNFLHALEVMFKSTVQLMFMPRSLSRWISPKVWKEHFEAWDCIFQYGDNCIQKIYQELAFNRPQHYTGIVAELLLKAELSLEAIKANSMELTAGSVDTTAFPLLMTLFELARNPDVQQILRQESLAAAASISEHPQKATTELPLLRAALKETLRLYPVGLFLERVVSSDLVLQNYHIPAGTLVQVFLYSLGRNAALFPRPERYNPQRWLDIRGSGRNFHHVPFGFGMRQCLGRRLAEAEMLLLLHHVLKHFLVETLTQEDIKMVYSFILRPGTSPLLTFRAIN
Description: Inhibition of human CYP11B2 expressed in V79 MZh cells using [1,2-3H]-11-deoxycorticosterone as substrate for 30 mins by HPTLC analysis. Format: cell-based, V79MZh. The procedure, abridged:
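Confluent V79 MZh hamster fibroblasts expressing human CYP11B2, in 6-well plates. Reaction started with [1,2-3H]-11-deoxycorticosterone (100 nM) plus inhibitor at several concentrations and run 30 min. Chloroform extraction of supernatant, then HPTLC of steroids. Mean of ≥3 experiments, relative SD <25%.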

Data set [3] concerns the target T4, Cytochrome P450 11B1, mitochondrial (Homo sapiens, UniProt P15538).
T4 sequence (P15538 whole entry): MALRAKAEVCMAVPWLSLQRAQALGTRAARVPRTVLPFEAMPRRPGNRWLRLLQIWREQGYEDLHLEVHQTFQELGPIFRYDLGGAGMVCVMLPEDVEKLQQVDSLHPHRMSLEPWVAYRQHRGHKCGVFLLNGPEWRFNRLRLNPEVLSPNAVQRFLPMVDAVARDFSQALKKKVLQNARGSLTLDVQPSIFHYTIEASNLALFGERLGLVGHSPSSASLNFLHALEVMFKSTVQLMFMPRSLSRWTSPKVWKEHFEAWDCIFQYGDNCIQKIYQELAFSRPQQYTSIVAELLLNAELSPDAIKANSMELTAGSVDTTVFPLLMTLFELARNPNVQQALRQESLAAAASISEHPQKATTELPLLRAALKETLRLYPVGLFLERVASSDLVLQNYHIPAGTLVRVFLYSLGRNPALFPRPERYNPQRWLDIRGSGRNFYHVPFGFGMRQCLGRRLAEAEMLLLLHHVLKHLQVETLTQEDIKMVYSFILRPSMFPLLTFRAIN
Description: Inhibition of human CYP11B1 expressed in V79 MZh cells using [1,2-3H]-11-deoxycorticosterone as substrate for 6 hrs by HPTLC analysis. Format: cell-based, V79MZh. The essentials: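 Hamster fibroblast V79 MZh cells stably expressing human CYP11B1, grown to confluence in 6-well plates. Radiolabelled deoxycorticosterone at 100 nM, test inhibitor across a concentration range, 6 h incubation. Supernatant extracted with chloroform and centrifuged. Steroids redissolved in chloroform and separated by HPTLC. IC50 is the mean of at least three experiments, relative SD below 25%.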

The species entered for a further data set is Homo sapiens. The data set is described as follows: Selectivity index, ratio of IC50 for human CYP11B2 to IC50 for human CYP11B1. The essentials: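 Calculated as IC50(CYP11B2)/IC50(CYP11B1). Both IC50s come from V79 MZh hamster fibroblasts expressing the human enzyme, with 100 nM radiolabelled deoxycorticosterone: 6 h for 11B1 and 30 min for 11B2. Readout by HPTLC.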

A short description of data set [4]: Cytotoxicity against HEK293 cells assessed as cell viability upto 100 times IC50 concentration for 3 hrs by MTT assay. Format: cell-based. The following applies: human, read-out: Activity. The procedure, abridged:
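HEK293 cells in DMEM with 10% FCS, exposed to 0.1 and 1 μM compound for 3 h at 37 °C, 5% CO2, humidified. Then MTT (5 mg/mL stock in PBS) added for a further 3 h. Stopped and lysed with 10% SDS in 0.01 N HCl. Viability from MTT reduction, expressed as % of control.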
In general terms: Tetrazolium dyes change colour on reduction, which living cells bring about.

For orientation: IC50 means the concentration at which inhibition is half-maximal. As for `O=c1c(Cc2ccncc2)coc2ccccc12`, the IC50 was found to be 6100 nM on Aromatase, 4800 nM in data set [1], 954 nM in data set [2] and 88.2 nM in data set [3]. The Ratio IC50 in the data set filed under Homo sapiens was found to be 10.8.

Take `O=c1cc(Cn2ccnc2)oc2cc(F)ccc12`: the IC50 in data set [2] amounted to 620 nM; in data set [3], 327 nM. The Ratio IC50 in the data set listed under Homo sapiens came to 1.9.

Consider `COc1ccc2c(=O)cc(Cn3ccnc3)oc2c1`, for which the IC50 is 2270 nM in data set [2] and 1600 nM in data set [3]. Moreover, the Ratio IC50 in the data set filed under Homo sapiens worked out at 1.4.

Turning to `COc1ccc2c(=O)c(Cc3cccnc3)coc2c1`, the IC50 in data set [2] and in data set [3] was over 10000 nM in each case.

For `COc1ccc2c(=O)cc(Cc3ccncc3)oc2c1`, the IC50 in data set [2] is over 5000 nM; in data set [3] it was 3600 nM.

Regarding `O=c1cc(Cc2cccnc2)oc2cc(F)ccc12`, the IC50 in data set [2] and in data set [3] was over 10000 nM each time.

In the case of `O=c1cc(Cc2ccncc2)oc2ccccc12`, the IC50 came out at 1240 nM in data set [2] and 222 nM in data set [3]. For the same compound, the Ratio IC50 in the data set filed under Homo sapiens was found to be 5.6.

Regarding `COc1ccc2c(=O)c(Cn3ccnc3)coc2c1`, the results for the IC50 in data set [2] and in data set [3] were 768 nM and 372 nM, respectively. For the same compound, the Ratio IC50 in the data set filed under Homo sapiens worked out at 2.1.

As for `O=c1c(Cc2cccnc2)coc2cc(F)ccc12`, the IC50 in data set [2] and in data set [3] was over 10000 nM throughout.

For the compound `COc1ccc2c(=O)c(Cc3c[nH]cn3)coc2c1`, the IC50 on Aromatase is 7900 nM; in data set [1], over 10000 nM; in data set [2], 1070 nM; in data set [3], 109 nM. The Ratio IC50 in the data set listed under Homo sapiens was determined as 9.8.

For `O=c1cc(Cn2ccnc2)oc2ccccc12`, the results for the IC50 in data set [2] and in data set [3] were 500 nM and 253 nM, respectively. Moreover, the Ratio IC50 in the data set filed under Homo sapiens worked out at 2.

In the case of `O=c1c(Cc2c[nH]cn2)coc2cc(F)ccc12`, the concentration for half-maximal inhibition (IC50) at Aromatase was 3100 nM; in data set [1] it was over 10000 nM; in data set [2] it was 94.9 nM; in data set [3], 9.7 nM. In data set [4], the viability at 3 h came out at 95%. Moreover, the Ratio IC50 in the data set filed under Homo sapiens came out at 9.8.

As for `O=c1c(Cc2ccncc2)coc2cc(F)ccc12`, the IC50 at Aromatase is 5000 nM; in data set [1], 6600 nM; in data set [2] it was 317 nM; in data set [3], 58.1 nM. Moreover, the viability at 3 h in data set [4] came to 95%. In addition, the Ratio IC50 in the data set listed under Homo sapiens worked out at 5.3.

On to `O=c1c(Cc2c[nH]cn2)coc2ccccc12`, for which the results for the IC50 in data set [2] and in data set [3] were 121 nM and 29.5 nM, respectively. For the same compound, the viability at 3 h in data set [4] was 95%. Further, in the data set listed under Homo sapiens, the Ratio IC50 came to 4.1.

Take `O=c1cc(Cc2cccnc2)oc2ccccc12`: the IC50 in data set [2] and in data set [3] was over 10000 nM in each case.

For the compound `O=c1c(Cn2ccnc2)coc2cc(F)ccc12`, the 50% inhibitory concentration (IC50) in data set [2] is 214 nM; in data set [3], 86.9 nM. In addition, the Ratio IC50 in the data set filed under Homo sapiens turned out to be 2.5.

As for `O=c1cc(Cc2ccncc2)oc2cc(F)ccc12`, the IC50 on Aromatase is over 10000 nM; in data set [1], over 10000 nM; in data set [2], 643 nM; in data set [3] it was 82.7 nM. For the same compound, the Ratio IC50 in the data set filed under Homo sapiens came to 7.8.

In the case of `COc1ccc2c(=O)c(Cc3ccncc3)coc2c1`, the IC50 amounted to 3270 nM in data set [2] and 612 nM in data set [3]. In addition, the Ratio IC50 in the data set listed under Homo sapiens came out at 5.

For `O=c1c(Cc2cccnc2)coc2ccccc12`, the IC50 in data set [2] and in data set [3] was over 10000 nM in each case.

With `COc1ccc2c(=O)cc(Cc3cccnc3)oc2c1`, the IC50 in data set [2] and in data set [3] was over 10000 nM each time.

As to `O=c1c(Cn2ccnc2)coc2ccccc12`, the IC50 in data set [2] is 522 nM; in data set [3], 180 nM. The Ratio IC50 in the data set filed under Homo sapiens came to 2.9.
